Experimental data taken from ChEMBL document CHEMBL1124581, “Synthesis and hypolipidemic and antidiabetogenic activities of beta,beta,beta',beta'-tetrasubstituted, long-chain dioic acids” (J Med Chem, 1989).

Tests used:
[1] = biological target: Enoyl-CoA hydratase (Rattus norvegicus) (UniProt P07896); test: Liver peroxisomal palmitoyl-CoA oxidation activity in rats, at 0.00(w/w) in diet
How it was run: (§1)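 Hebrew University strain rats, 140–160 g, starved 48 h, then pair-refed for 3 consecutive nights a 15-g meal of high-carbohydrate fat-free powdered diet, with or without analogue mixed into the diet at the stated % (w/w). The morning after the last meal, 10 mCi 3H2O in saline given ip; rats killed 1 h later. Readouts: liver lipid 3H2O incorporation, plasma lipids, peroxisomal enoyl-CoA hydratase, CN-insensitive palmitoyl-CoA oxidation. Mean ± SD, n = 4.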

[2] = species on record: Rattus norvegicus; test: Hypolipidemic activity in rats by evaluating the plasma cholesterol level at 0.00 dose (% w/w) in diet; format: functional; how it was run: as §1
[3] = biological target: Enoyl-CoA hydratase (Rattus norvegicus) (UniProt P07896); test: Liver peroxisomal palmitoyl-CoA oxidation activity in rats, at 0.15(w/w) in diet; how it was run: as §1
[4] = species on record: Rattus norvegicus; test: Hypolipidemic activity in rats by evaluating the plasma triacylglycerol level at 0.00 (% w/w)in diet; format: functional; how it was run: as §1
[5] = biological target: Enoyl-CoA hydratase (Rattus norvegicus) (UniProt P07896); test: Liver peroxisomal enoyl-CoA hydratase activity in rats, at 0.00(w/w) in diet; how it was run: as §1
[6] = species on record: Rattus norvegicus; test: Hypolipidemic activity in rats by evaluating the plasma cholesterol level at 0.30 dose (% w/w) in diet; format: functional; how it was run: as §1
[7] = species on record: Rattus norvegicus; test: Inhibition of lipid synthesis, evaluated by incorporation of 3H20 at 0.00(w/w) into liver saponified fatty acids in rat; format: functional
[8] = species on record: Rattus norvegicus; test: Hypolipidemic activity in rats by evaluating the plasma cholesterol level at 0.15 dose (% w/w) in diet; format: functional; how it was run: as §1
[9] = species on record: Rattus norvegicus; test: Inhibition of lipid synthesis, evaluated by incorporation of 3H20 at 0.15(w/w) into liver cholesterol in rat; format: functional
[10] = species on record: Rattus norvegicus; test: Inhibition of lipid synthesis, evaluated by incorporation of 3H20 at 0.30(w/w) into liver cholesterol in rat; format: functional
[11] = species on record: Rattus norvegicus; test: Inhibition of lipid synthesis, evaluated by incorporation of 3H20 at 0.00(w/w) into liver cholesterol in rat; format: functional
[12] = species on record: Rattus norvegicus; test: Inhibition of lipid synthesis, evaluated by incorporation of 3H20 at 0.30(w/w) into liver saponified fatty acids in rat; format: functional
[13] = species on record: Rattus norvegicus; test: Hypolipidemic activity in rats by evaluating the plasma triacylglycerol level at 0.15 (% w/w)in diet; format: functional; how it was run: as §1
[14] = species on record: Rattus norvegicus; test: Hypolipidemic activity in rats by evaluating the plasma triacylglycerol level at 0.30 (% w/w)in diet; format: functional; how it was run: as §1
[15] = biological target: Enoyl-CoA hydratase (Rattus norvegicus) (UniProt P07896); test: Liver peroxisomal palmitoyl-CoA oxidation activity in rats, at 0.30(w/w) in diet; how it was run: as §1
[16] = species on record: Rattus norvegicus; test: Inhibition of lipid synthesis, by incorporation of 3H20 into 3-beta-hydroxysterols in cultured rat hepatocytes; format: functional; details: Hepatocyte, read-out: I50
How it was run: (§2)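 Cultured rat hepatocytes incubated with varying concentrations of homologue. 3H2O incorporation into saponified fatty acids and 3-β-hydroxysterols measured. I50 = concentration (mM) giving 50% inhibition.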

[17] = species on record: Rattus norvegicus; test: Percent inhibition of lipid synthesis by incorporation of 3H20 into saponified fatty acids in rat; format: functional; parameters: concentration or dose not given beside the values
How it was run: (§3)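 Rats fed for 3 consecutive days a carbohydrate-rich fat-free diet containing analogue (0.1% w/w for core-substituted series; 0.25% w/w for chain-length homologues). 10 mCi 3H2O given ip; liver taken 1 h later. 3H2O incorporation into liver saponified fatty acids and 3-β-hydroxysterols is expressed as % of untreated rats (untreated n = 3 or 4, mean ± SD).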

[18] = biological target: T1, ATP-citrate synthase (Rattus norvegicus, UniProt P16638); test: Inhibition against ATP-citrate lyase in rat liver; format: tissue-based
T1 sequence (P16638 whole entry): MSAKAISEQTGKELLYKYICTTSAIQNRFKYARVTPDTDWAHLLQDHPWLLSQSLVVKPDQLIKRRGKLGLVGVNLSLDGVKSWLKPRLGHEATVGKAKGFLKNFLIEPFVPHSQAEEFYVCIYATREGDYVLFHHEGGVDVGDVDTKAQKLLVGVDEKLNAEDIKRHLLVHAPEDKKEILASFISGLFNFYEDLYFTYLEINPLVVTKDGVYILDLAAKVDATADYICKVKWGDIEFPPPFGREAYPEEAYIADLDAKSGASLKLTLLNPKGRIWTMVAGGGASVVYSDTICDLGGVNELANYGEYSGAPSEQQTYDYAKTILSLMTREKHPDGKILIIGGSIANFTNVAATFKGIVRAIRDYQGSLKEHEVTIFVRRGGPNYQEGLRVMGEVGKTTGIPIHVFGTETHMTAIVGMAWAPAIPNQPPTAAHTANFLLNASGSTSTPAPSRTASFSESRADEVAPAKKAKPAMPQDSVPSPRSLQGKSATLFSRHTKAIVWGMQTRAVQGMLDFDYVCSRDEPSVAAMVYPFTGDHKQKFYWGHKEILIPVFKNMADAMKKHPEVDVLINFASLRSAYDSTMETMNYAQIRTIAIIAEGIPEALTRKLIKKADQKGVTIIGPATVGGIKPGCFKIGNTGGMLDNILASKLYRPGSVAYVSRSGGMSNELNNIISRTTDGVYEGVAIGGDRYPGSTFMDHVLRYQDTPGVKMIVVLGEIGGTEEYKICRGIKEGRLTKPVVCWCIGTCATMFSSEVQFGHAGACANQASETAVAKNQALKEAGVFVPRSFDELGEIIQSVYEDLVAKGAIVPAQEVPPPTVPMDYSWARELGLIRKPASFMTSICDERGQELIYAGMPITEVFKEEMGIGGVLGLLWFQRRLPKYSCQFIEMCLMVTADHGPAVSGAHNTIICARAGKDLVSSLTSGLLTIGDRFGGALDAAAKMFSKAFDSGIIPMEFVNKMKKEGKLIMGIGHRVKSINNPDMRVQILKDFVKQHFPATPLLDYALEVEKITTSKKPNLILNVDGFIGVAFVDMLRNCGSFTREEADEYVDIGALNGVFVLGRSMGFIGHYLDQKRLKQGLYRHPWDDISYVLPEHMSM
How it was run: (§4)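 Liver citrate lyase activity measured across varying concentrations of homologue. Ki (mM) determined from a Dixon plot.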

[19] = species on record: Rattus norvegicus; test: Inhibition of lipid synthesis, by incorporation of 3H20 into saponified fatty acids in cultured rat hepatocytes; format: functional; details: Hepatocyte, read-out: I50; how it was run: as §2
[20] = biological target: Peroxisomal bifunctional enzyme (Rattus norvegicus) (UniProt P07896); test: Liver peroxisomal enoyl-CoA hydratase activity in rats
[21] = biological target: Peroxisomal bifunctional enzyme (Rattus norvegicus) (UniProt P07896); test: Percent of liver peroxisomal enoyl-CoA hydratase activity in rats
[22] = species on record: Rattus norvegicus; test: Percent of hypolipidemic activity in rats by evaluating the plasma cholesterol level at 0.1%(w/w) in diet for three days; format: functional
How it was run: (§5)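 Rats treated 3 days with 0.1% (w/w) analogue in diet. Plasma triacylglycerols and cholesterol (mg %) compared with untreated rats (mean ± SD, n = 3).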

[23] = species on record: Rattus norvegicus; test: Percent of hypolipidemic activity in rats by evaluating the plasma triacylglycerol level at 0.1%(w/w) in diet for three days; format: functional; how it was run: as §5
[24] = test system: Rattus norvegicus; test: In vivo lipid synthesis as percent of nontreated control by incorporation of 3H20 into 3-beta-hydroxysterols in rat, at 0.1%(w/w) in diet for three days
[25] = test system: Rattus norvegicus; test: In vivo percent inhibition of lipid synthesis, by incorporation of 3H20 into liver saponified fatty acids in rat, at 0.1%(w/w) in diet for three days; format: functional; details: values are per cent of control; how it was run: as §3
[26] = test system: Rattus norvegicus; test: Hypolipidemic activity in rats by evaluating the plasma triacylglycerol level at a dose of 10 mg/kg for seven days; format: functional
How it was run: (§6)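 Male Lewis rats, 150–180 g, fed standard chow ad libitum. Compound given orally as a suspension in 1% aqueous tylose; controls received vehicle. Blood taken from the retrobulbar venous plexus 3 h after dosing. Plasma cholesterol and triacylglycerols measured spectrophotometrically with enzymatic kits.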

[27] = test system: Rattus norvegicus; test: Hypolipidemic activity in rats by evaluating the plasma cholesterol level at a dose of 10 mg/kg for seven days; format: functional; how it was run: as §6
[28] = biological target: T1, ATP-citrate synthase; test: Inhibition against ATP-citrate lyase in rat liver.; how it was run: as §4
[29] = biological target: T1, ATP-citrate synthase; test: Inhibition against ATP-citrate lyase in liver; format: tissue-based; how it was run: as §4
[30] = species on record: Rattus norvegicus; test: Hypolipidemic activity in rats by evaluating the plasma cholesterol level at 0.1%(w/w) in diet for three days
[31] = biological target: T1, ATP-citrate synthase; test: Inhibition against ATP-citrate lyase in liver.; format: tissue-based
How it was run: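 Liver ATP-citrate lyase activity was followed across varying inhibitor concentrations, and Ki was derived from a Dixon plot. The methods otherwise refer to an earlier report.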

Peroxisomal bifunctional enzyme (Rattus norvegicus), sequence (P07896 whole entry, looked up): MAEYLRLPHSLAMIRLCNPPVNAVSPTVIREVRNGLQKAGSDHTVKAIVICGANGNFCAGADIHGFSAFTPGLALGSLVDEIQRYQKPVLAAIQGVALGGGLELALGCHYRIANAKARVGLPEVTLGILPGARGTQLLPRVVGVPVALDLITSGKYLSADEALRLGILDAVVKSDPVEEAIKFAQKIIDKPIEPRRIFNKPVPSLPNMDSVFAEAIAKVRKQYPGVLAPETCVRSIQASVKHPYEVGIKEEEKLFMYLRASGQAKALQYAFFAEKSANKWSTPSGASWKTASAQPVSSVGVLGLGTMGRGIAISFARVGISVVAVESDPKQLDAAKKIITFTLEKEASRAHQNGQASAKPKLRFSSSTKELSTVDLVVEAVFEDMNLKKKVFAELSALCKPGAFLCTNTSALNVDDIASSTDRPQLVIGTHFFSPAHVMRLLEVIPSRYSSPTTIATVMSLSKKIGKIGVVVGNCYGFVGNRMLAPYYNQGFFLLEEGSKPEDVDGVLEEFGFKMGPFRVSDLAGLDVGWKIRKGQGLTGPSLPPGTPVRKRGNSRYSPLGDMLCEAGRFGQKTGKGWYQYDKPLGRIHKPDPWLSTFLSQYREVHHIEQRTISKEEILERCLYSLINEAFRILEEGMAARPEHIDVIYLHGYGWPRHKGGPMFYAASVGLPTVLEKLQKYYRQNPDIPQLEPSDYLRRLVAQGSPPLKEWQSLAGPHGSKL
Enoyl-CoA hydratase (Rattus norvegicus), sequence (P07896 whole entry): as the sequence (P07896 whole entry, looked up) above

Row | Activity (uM min-1 mg-1) [20] | Activity (uM min-1 mg-1) [21] | SMILES | IC50 [16] [µM] | Fatty acid synthesis (% of untreated control) [17] [%] | IC50 [19] [µM] | Activity [23] [%] | Incorporation [24] [%] | residual activity [25] [%] | Hypolipidemic activity [26] [%] | Activity (mg) [27] [%] | also measured
1 | 7.5 | – | CC(C)(CCCCCCC(C)(C)CC(=O)O)CC(=O)O | 200 | 80 | 300 | – | – | – | – | – | Ki [18]: 310 µM
2 | – | 10.5 | CC(C)(C/C=C\c1ccc(/C=C/CC(C)(C)CC(=O)O)cc1)CC(=O)O | – | – | – | 25 | 37 | 50 | – | – | Activity [22]: 37%
3 | – | 4.5 | CC(C)(C/C=C\c1ccc(/C=C\CC(C)(C)CC(=O)O)cc1)CC(=O)O | – | – | – | 98 | 97 | 72 | – | – | Activity [22]: 47%
4 | – | 18.6 | CC(C)(C/C=C/c1ccc(/C=C/CC(C)(C)CC(=O)O)cc1)CC(=O)O | – | – | – | 41 | 57 | 57 | – | – | Activity [22]: 28%
5 | 16.3 | – | CC(C)(CCCCCCCCC(C)(C)CC(=O)O)CC(=O)O | 100 | 66 | 100 | – | – | – | 126 | 70 | Ki [28]: 56 µM
6 | – | 12 | CC(C)(CCCc1ccc(CCCC(C)(C)CC(=O)O)cc1)CC(=O)O | – | – | – | 84 | 65 | 63 | – | – | Activity [22]: 36%

Further lines, the compound ahead of its results:

Row | SMILES | Activity (uM min-1 mg-1) [20] | Activity (uM min-1 mg-1) [21] | IC50 [16] [µM] | Fatty acid synthesis (% of untreated control) [17] [%] | IC50 [19] [µM] | Activity [23] [%] | Incorporation [24] [%] | residual activity [25] [%] | Hypolipidemic activity [26] [%] | Activity (mg) [27] [%] | also measured
7 | O=C(O)CC(CCCCCCCCCCC(CC(=O)O)(c1ccccc1)c1ccccc1)(c1ccccc1)c1ccccc1 | – | – | – | – | – | – | – | – | – | – | Activity (nmol/mg.of protein. min) (nmol/mg protein/min) [1]: 4.8; Activity (mg) [2]: 70.5%; Activity (nmol/mg.of protein. min) (nmol/mg protein/min) [3]: 4.4; Activity (mg) [4]: 131%; Activity (umol/mg.of protein. min) (µmol/mg protein/min) [5]: 0.45; Activity (mg) [6]: 58%; Activity (umol/g.of liver 75.min) [7]: 118 µmol/g liver/75 min; Activity (mg) [8]: 70%; Activity (umol/g.of liver 75.min) [9]: 4.3 µmol/g liver/75 min; Activity (umol/g.of liver 75.min) [10]: 3.4 µmol/g liver/75 min; Activity (umol/g.of liver 75.min) [11]: 3.9 µmol/g liver/75 min; Activity (umol/g.of liver 75.min) [12]: 123 µmol/g liver/75 min; Activity (mg) [13]: 127%; Activity (mg) [14]: 101%; Activity (nmol/mg.of protein. min) (nmol/mg protein/min) [15]: 7.2
8 | CC(C)(CCCCCCCCCCCCC(C)(C)CC(=O)O)CC(=O)O | 17.5 | – | 150 | 48 | 150 | – | – | – | 130 | 73 | Ki [29]: 46 µM
9 | CC(C)(CCCCCCCCCCC(C)(C)CC(=O)O)CC(=O)O | 31 | 10.7 | 80 | 29 | 80 | 49 | 40 | 48 | 111 | 58 | Plasma cholesterol [30]: 32 mg %; Ki [31]: 16 µM
10 | CC(C)(CCCC1CCC(CCCC(C)(C)CC(=O)O)CC1)CC(=O)O (stereo not given) | – | 14 | – | – | – | 63 | 71 | 79 | – | – | Plasma cholesterol [30]: 42 mg %
11 | CC(C)(CCCCCCCCCCCCCCCCC(C)(C)CC(=O)O)CC(=O)O | 3.5 | – | 400 | 158 | 400 | – | – | – | – | – | Ki [29]: 320 µM
12 | CC(C)(CCCCCCCCCCCCCCC(C)(C)CC(=O)O)CC(=O)O | 5 | – | 300 | 113 | 300 | – | – | – | – | – | Ki [29]: 260 µM
13 | CC(C)(CCCCCCCCCC(C)(C)CC(=O)O)CC(=O)O | – | – | – | – | – | – | – | – | 112 | 72 | –
14 | CC(C)(CCCCCCCCCCCC(C)(C)CC(=O)O)CC(=O)O | – | – | – | – | – | – | – | – | 113 | 73 | –
